Measurements as given in ChEMBL document CHEMBL3739417, “Synthesis and biological evaluation of novel 4,5-disubstituted 2H-1,2,3-triazoles as cis-constrained analogues of combretastatin A-4” (2015).

Columns and labels:
Type in all cases: functional
M14 = assay: Growth inhibition of human M14 cells after 48 hrs by sulforhodamine B assay; details: M14, 48 h; for CC50: read-out: LD50 (the source's name)
Procedure, shortened: (§1)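 NCI-60 panel screen by SRB assay (Rubinstein method). Percentage growth taken from optical density of SRB colour, read before and 48 hrs after exposure to compound or vehicle control. All analogues first screened at 10^-5 M. Analogues giving 60% growth inhibition at that level in at least eight lines then went to a five-concentration dose-response study.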

[1] = Growth inhibition of human HCT116 cells after 48 hrs by sulforhodamine B assay; details: HCT-116, 48 h; for CC50: read-out: LD50 (the source's name); procedure, shortened: as §1
SR = assay: Growth inhibition of human SR cells after 48 hrs by sulforhodamine B assay; details: for LC50 (concentration giving 50% net cell kill): read-out: LD50; procedure, shortened: as §1
SK-MEL-28 = assay: Growth inhibition of human SK-MEL-28 cells after 48 hrs by sulforhodamine B assay; details: SK-MEL-28, 48 h; for CC50: read-out: LD50 (the source's name); procedure, shortened: as §1
[2] = Growth inhibition of human UACC62 cells after 48 hrs by sulforhodamine B assay; details: UACC-62, 48 h; for CC50: read-out: LD50 (the source's name); procedure, shortened: as §1
[3] = Growth inhibition of human IGROV1 cells after 48 hrs by sulforhodamine B assay; details: IGROV-1, 48 h; for CC50: read-out: LD50 (the source's name); procedure, shortened: as §1
[4] = Growth inhibition of human OVCAR4 cells after 48 hrs by sulforhodamine B assay; details: OVCAR-4, 48 h; for LC50 (concentration killing 50% of cells): read-out: LD50; procedure, shortened: as §1
[5] = Growth inhibition of human Hs 578T cells after 48 hrs by sulforhodamine B assay; details: for CC50: read-out: LD50 (the source's name); procedure, shortened: as §1
[6] = Growth inhibition of human SF539 cells after 48 hrs by sulforhodamine B assay; details: SF-539, 48 h; for LC50 (concentration giving 50% cell kill): read-out: LD50
Procedure, shortened: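 NCI-60 sulforhodamine B screen. Compounds were first tested at a single dose of 10⁻⁵ M; hits, defined as ≥60% growth inhibition in at least eight lines, went on to a five-concentration dose–response. SRB optical density was read before and 48 h after exposure to compound or vehicle. Percentage growth was calculated from OD.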

Row | SMILES | GI50 (M14) | CC50 (M14) | GI50 [1] | CC50 [1] | GI50 (SR) | LC50 (concentration giving 50% net cell kill) (SR) | GI50 (SK-MEL-28) | CC50 (SK-MEL-28) | GI50 [2] | CC50 [2] | GI50 [3] | CC50 [3] | GI50 [4] | LC50 (concentration killing 50% of cells) [4] | GI50 [5] | CC50 [5] | GI50 [6] | LC50 (concentration giving 50% cell kill) [6] | TGI [6]
1 | Clc1ccc(-c2n[nH]nc2-c2ccccn2)c(Cl)c1 | 14300 nM | > 100 µM | 2890 nM | > 100 µM | 5430 nM | > 100 µM | 5.39 µM | > 100 µM | 3.35 µM | > 100 µM | 5940 nM | > 100 µM | 3040 nM | > 100 µM | 11600 nM | > 100 µM | – | – | –
2 | COc1cc(-c2n[nH]nc2-c2ccc3c(c2)OCCO3)cc(OC)c1OC | < 10 nM | > 100 µM | < 10 nM | > 100 µM | < 10 nM | > 100 µM | > 100 µM | > 100 µM | > 100 µM | > 100 µM | 33 nM | > 100 µM | 34 nM | > 100 µM | 668 nM | > 100 µM | < 10 nM | > 100 µM | –
3 | COc1cc(-c2n[nH]nc2-c2ccc3ccccc3n2)cc(OC)c1OC | 22 nM | > 100 µM | 40 nM | > 100 µM | 21 nM | > 100 µM | > 100 µM | > 100 µM | 0.157 µM | > 100 µM | 65 nM | > 100 µM | 77 nM | > 100 µM | – | – | 20 nM | > 100 µM | –
4 | COc1ccc(-c2nn[nH]c2-c2cc(OC)c(OC)c(OC)c2)cc1 | < 10 nM | > 100 µM | < 10 nM | > 100 µM | < 10 nM | > 100 µM | – | – | – | – | < 10 nM | > 100 µM | < 10 nM | > 100 µM | < 10 nM | > 100 µM | < 10 nM | > 100 µM | < 10 nM
5 | COc1ccc(-c2n[nH]nc2-c2cc(OC)cc(OC)c2)cc1 | < 10 nM | > 100 µM | < 10 nM | > 100 µM | < 10 nM | > 100 µM | – | – | < 0.01 µM | > 100 µM | 51 nM | > 100 µM | – | – | 41 nM | > 100 µM | 14 nM | > 100 µM | –
6 | COc1cc(-c2n[nH]nc2-c2ccc3c(c2)OCO3)cc(OC)c1OC | – | – | 180 nM | > 100 µM | 40 nM | > 100 µM | 0.24 µM | > 100 µM | > 100 µM | > 100 µM | > 100000 nM | > 100 µM | 80 nM | > 100 µM | 440 nM | > 100 µM | 180 nM | > 100 µM | –
